Measurements taken from ChEMBL document CHEMBL4396871, “Leveraging a Low-Affinity Diazaspiro Orthosteric Fragment to Reduce Dopamine D3 Receptor (D3R) Ligand Promiscuity across Highly Conserved Aminergic G-Protein-Coupled Receptors (GPCRs)” (J Med Chem, 2019).
Each block holds one compound with its values, some of them ahead of it.

Assays:
D(3) dopamine receptor = D(3) dopamine receptor (Homo sapiens, UniProt P35462); experiment: Agonist activity at recombinant human D3 receptor expressed in CHOK1 cells assessed as induction of beta arrestin2 recruitment measured after 30 mins by coelenterazine-based beta-galactosidase reporter gene assay; format: cell-based
Chain of D(3) dopamine receptor (P35462 whole entry): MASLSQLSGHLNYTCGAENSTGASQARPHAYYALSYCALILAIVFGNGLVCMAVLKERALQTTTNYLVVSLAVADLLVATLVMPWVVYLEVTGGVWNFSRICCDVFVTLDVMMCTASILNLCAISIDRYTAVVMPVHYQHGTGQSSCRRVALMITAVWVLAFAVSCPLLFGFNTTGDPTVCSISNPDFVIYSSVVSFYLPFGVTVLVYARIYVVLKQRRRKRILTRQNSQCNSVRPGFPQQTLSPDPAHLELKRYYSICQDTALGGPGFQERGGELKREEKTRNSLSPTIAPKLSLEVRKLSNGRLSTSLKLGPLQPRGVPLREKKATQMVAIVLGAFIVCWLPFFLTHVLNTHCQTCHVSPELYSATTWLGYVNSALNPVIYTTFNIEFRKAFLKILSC

D2 dopamine receptor [1] = target: T1, D2 dopamine receptor (Homo sapiens, UniProt P14416); experiment: Agonist activity at recombinant human D2 receptor expressed in CHOK1 cells assessed as induction of beta arrestin2 recruitment measured after 30 mins by coelenterazine-based beta-galactosidase reporter gene assay; format: ADME, cell-based
T1 sequence (P14416 whole entry): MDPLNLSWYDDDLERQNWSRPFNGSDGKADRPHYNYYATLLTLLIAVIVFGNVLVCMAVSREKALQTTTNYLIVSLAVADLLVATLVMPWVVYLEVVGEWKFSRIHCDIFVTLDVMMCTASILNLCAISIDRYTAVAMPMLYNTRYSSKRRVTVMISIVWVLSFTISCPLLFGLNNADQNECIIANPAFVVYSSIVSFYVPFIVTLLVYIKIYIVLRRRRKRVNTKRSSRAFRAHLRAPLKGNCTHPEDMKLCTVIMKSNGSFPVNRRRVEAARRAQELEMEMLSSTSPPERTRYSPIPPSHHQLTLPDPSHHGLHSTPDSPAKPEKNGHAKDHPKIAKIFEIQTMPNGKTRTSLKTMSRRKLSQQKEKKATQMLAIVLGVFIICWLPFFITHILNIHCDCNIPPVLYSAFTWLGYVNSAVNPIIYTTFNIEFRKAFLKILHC

D2 dopamine receptor [2] = target: T1, D2 dopamine receptor; experiment: Antagonist activity at recombinant human D2 receptor expressed in CHOK1 cells assessed as inhibition of quinpirole-induced beta arrestin2 recruitment preincubated for 30 mins followed by quinpirole addition and measured after 90 mins by coelenterazine-based beta-galactosidase reporter gene assay; format: cell-based
D(4) dopamine receptor = D(4) dopamine receptor (Homo sapiens, UniProt P21917); experiment: Agonist activity at recombinant human D4 receptor expressed in CHOK1 cells assessed as induction of beta arrestin2 recruitment measured after 30 mins by coelenterazine-based beta-galactosidase reporter gene assay; format: cell-based
Chain of D(4) dopamine receptor (P21917 whole entry): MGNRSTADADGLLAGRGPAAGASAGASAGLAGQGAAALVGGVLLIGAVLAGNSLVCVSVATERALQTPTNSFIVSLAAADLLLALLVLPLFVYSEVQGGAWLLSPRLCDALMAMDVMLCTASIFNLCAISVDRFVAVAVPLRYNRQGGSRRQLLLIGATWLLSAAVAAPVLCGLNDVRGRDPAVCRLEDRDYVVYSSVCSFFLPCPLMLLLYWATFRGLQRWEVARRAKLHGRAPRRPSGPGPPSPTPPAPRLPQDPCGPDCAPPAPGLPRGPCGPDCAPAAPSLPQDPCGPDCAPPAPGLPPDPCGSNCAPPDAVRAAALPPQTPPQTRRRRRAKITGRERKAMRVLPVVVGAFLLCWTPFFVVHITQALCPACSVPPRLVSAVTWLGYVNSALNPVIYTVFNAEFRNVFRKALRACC

[3] = target: 5-hydroxytryptamine receptor 1D (Homo sapiens) (UniProt P28221); experiment: Displacement of [3H]-5-CT from recombinant human 5HT1D receptor transiently expressed in HEKT cell membranes at 10 uM measured after 90 mins by microbeta scintillation counting method relative to control
Chain of 5-hydroxytryptamine receptor 1D (Homo sapiens) (P28221 whole entry): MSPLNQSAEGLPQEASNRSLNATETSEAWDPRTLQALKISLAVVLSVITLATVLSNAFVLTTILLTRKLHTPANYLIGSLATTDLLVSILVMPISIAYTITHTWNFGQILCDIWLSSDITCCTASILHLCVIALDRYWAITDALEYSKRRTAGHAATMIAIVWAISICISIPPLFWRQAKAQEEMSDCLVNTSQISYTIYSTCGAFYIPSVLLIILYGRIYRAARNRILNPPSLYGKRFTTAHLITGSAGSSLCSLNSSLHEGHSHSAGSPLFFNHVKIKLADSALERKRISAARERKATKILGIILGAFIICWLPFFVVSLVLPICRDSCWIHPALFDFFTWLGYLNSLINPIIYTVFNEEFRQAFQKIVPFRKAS
Method in brief: (§1)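 Primary screen at 10 μM compound, expressed as % receptor inhibition, from at least three experiments.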

[4] = target: 5-hydroxytryptamine receptor 3A (Homo sapiens) (UniProt P46098); experiment: Displacement of [3H]-GR65630 from recombinant human 5HT3 receptor transiently expressed in HEKT cell membranes at 10 uM measured after 90 mins by microbeta scintillation counting method relative to control; method in brief: as §1
Chain of 5-hydroxytryptamine receptor 3A (Homo sapiens) (P46098 whole entry): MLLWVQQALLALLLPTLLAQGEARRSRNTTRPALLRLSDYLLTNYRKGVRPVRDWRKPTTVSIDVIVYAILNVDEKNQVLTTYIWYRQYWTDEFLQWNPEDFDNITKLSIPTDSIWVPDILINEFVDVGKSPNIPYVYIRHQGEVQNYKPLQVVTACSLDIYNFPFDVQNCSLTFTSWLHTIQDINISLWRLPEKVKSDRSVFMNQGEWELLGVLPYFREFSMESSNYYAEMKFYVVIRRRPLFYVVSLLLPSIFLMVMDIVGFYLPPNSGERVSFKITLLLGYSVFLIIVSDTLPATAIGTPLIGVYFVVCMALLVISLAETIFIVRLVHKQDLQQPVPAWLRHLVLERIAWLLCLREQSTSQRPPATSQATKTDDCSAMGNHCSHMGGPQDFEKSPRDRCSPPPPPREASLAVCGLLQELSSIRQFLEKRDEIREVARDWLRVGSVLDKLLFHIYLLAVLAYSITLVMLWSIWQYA

[5] = target: T2, 5-hydroxytryptamine receptor 7 (Homo sapiens, UniProt P34969); experiment: Displacement of [3H]-LSD from recombinant human 5HT7A receptor stably expressed in HEK cell membranes measured after 90 mins by microbeta scintillation counting method
T2 sequence (P34969 whole entry): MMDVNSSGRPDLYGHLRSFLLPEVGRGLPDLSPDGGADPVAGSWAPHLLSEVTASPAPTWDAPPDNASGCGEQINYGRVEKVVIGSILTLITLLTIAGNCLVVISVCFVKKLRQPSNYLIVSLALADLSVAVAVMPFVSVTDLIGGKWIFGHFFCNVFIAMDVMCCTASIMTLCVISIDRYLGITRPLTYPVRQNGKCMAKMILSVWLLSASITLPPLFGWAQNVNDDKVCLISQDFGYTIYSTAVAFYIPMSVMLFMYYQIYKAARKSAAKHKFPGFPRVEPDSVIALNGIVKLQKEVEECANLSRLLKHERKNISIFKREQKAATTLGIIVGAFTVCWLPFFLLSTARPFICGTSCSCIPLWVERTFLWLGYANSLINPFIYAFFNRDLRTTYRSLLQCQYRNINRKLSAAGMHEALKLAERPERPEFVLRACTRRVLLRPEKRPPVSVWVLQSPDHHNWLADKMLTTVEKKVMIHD

Histamine H2 receptor = Histamine H2 receptor (Homo sapiens, UniProt P25021); experiment: Displacement of [125I]-Iodo-aminopotentidine from human histamine H2 receptor expressed in stable HEK cells after 90 mins by microbeta scintillation counting method; format: cell-based
Chain of Histamine H2 receptor (P25021 whole entry): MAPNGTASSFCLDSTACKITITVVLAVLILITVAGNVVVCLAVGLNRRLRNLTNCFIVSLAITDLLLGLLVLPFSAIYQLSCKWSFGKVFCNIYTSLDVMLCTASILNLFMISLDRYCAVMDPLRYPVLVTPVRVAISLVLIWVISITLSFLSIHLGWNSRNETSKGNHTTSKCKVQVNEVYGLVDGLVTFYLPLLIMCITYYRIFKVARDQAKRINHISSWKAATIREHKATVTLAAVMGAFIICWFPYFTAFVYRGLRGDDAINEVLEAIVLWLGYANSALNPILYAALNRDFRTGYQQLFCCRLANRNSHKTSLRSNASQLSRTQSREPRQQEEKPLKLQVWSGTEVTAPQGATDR

[6] = target: Muscarinic acetylcholine receptor M1 (Homo sapiens) (UniProt P11229); experiment: Displacement of [3H]-QNB/[3H]-NMS from human muscarinic M1 receptor expressed in stable CHO cells at 10 uM after 90 mins by microbeta scintillation counting method relative to control; format: cell-based; method in brief: as §1
Chain of Muscarinic acetylcholine receptor M1 (Homo sapiens) (P11229 whole entry): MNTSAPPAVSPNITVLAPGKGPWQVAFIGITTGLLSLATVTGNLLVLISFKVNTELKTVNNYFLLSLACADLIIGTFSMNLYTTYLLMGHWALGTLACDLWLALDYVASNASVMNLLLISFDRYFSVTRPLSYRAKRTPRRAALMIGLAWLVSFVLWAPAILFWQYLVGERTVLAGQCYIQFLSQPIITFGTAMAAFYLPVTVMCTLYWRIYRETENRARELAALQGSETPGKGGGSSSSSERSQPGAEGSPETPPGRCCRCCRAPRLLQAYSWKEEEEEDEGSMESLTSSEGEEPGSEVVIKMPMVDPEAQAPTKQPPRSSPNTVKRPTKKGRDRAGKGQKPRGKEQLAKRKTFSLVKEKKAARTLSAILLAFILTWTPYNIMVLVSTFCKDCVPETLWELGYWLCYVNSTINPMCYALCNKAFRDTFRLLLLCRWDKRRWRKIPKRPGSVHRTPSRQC

[7] = target: Muscarinic acetylcholine receptor M2 (Homo sapiens) (UniProt P08172); experiment: Displacement of [3H]-QNB/[3H]-NMS from human muscarinic M2 receptor expressed in stable CHO cells at 10 uM after 90 mins by microbeta scintillation counting method relative to control; format: cell-based; method in brief: as §1
Chain of Muscarinic acetylcholine receptor M2 (Homo sapiens) (P08172 whole entry): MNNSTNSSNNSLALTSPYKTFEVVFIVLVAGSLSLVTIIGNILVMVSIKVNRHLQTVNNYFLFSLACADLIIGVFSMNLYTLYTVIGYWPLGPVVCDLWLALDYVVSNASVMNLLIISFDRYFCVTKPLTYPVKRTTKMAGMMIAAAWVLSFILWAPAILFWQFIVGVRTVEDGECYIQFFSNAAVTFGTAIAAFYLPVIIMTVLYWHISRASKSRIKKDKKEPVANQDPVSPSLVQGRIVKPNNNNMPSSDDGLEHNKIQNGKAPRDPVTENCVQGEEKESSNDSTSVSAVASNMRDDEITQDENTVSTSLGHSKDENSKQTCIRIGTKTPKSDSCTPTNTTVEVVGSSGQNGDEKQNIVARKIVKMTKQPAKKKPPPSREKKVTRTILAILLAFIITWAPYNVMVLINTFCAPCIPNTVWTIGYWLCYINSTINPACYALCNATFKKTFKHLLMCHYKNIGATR

[8] = target: Muscarinic acetylcholine receptor M3 (Homo sapiens, UniProt P20309); experiment: Displacement of [3H]-QNB/[3H]-NMS from human muscarinic M3 receptor expressed in stable CHO cells at 10 uM after 90 mins by microbeta scintillation counting method relative to control; format: cell-based; method in brief: as §1
[9] = target: Muscarinic acetylcholine receptor M4 (Homo sapiens) (UniProt P08173); experiment: Displacement of [3H]-QNB/[3H]-NMS from human muscarinic M4 receptor expressed in stable CHO cells at 10 uM after 90 mins by microbeta scintillation counting method relative to control; format: cell-based; method in brief: as §1
[10] = target: T3, Alpha-2A adrenergic receptor (Homo sapiens, UniProt P08913); experiment: Displacement of [3H]-rauwolscine from recombinant human alpha2A adrenergic receptor stably expressed in MDCK cells measured after 90 mins by microbeta scintillation counting method; format: cell-based
T3 sequence (P08913 whole entry): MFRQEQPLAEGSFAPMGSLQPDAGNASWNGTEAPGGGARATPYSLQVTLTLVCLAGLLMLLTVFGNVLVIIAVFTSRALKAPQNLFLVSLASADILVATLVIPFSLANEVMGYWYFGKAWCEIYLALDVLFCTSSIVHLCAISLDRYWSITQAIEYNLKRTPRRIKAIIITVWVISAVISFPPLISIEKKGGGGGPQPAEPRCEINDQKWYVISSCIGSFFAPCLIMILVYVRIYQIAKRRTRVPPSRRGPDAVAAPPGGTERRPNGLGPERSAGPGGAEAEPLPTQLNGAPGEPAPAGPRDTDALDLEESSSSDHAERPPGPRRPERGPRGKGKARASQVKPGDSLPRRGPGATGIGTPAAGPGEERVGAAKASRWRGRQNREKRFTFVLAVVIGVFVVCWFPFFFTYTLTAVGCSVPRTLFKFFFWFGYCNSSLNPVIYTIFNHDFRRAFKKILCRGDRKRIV

[11] = target: Nicotinic acetylcholine receptor alpha2/beta2 (Homo sapiens) (UniProt P02708+P17787); experiment: Displacement of [3H]-epibatidine from recombinant human alpha2beta2 nACHR stably expressed in HEK cells at 10 uM measured after 90 mins by microbeta scintillation counting method relative to control; format: cell-based; method in brief: as §1
[12] = target: Neuronal acetylcholine receptor; alpha3/beta4 (Homo sapiens, UniProt P30926+P32297); experiment: Displacement of [3H]-epibatidine from recombinant human alpha3beta4 nACHR stably expressed in HEK cells at 10 uM measured after 90 mins by microbeta scintillation counting method relative to control; format: cell-based; method in brief: as §1
[13] = target: T4, Sodium-dependent serotonin transporter (Homo sapiens, UniProt P31645); experiment: Displacement of [3H]-citalopram from recombinant human SERT stably expressed in HEK cells at 10 uM measured after 90 mins by microbeta scintillation counting method relative to control; format: cell-based; method in brief: as §1
D2 dopamine receptor [14] = target: T1, D2 dopamine receptor; experiment: Displacement of [3H]N-methylspiperone from recombinant human D2 receptor stably expressed in fibroblast measured after 90 mins by microbeta scintillation counting method
D(1B) dopamine receptor = D(1B) dopamine receptor (Homo sapiens, UniProt P21918); experiment: Displacement of [3H]-SCH23390 from recombinant human D5 receptor transiently expressed in HEK cell membranes measured after 90 mins by microbeta scintillation counting method
Chain of D(1B) dopamine receptor (P21918 whole entry): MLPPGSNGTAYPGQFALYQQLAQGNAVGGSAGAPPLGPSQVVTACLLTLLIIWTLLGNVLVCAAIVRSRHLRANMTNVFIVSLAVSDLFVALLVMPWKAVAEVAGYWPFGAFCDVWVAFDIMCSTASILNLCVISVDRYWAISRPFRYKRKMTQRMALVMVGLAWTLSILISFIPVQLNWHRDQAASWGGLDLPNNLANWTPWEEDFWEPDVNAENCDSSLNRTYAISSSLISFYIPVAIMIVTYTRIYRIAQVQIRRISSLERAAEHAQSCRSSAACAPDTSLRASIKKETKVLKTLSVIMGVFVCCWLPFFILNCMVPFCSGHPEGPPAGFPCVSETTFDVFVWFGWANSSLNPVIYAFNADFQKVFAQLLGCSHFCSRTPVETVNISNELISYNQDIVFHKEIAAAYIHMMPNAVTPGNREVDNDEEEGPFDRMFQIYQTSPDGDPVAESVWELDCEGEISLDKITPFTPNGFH

D2 dopamine receptor [15] = target: T1, D2 dopamine receptor; experiment: Displacement of [3H]N-methylspiperone from recombinant human D2 receptor stably expressed in fibroblast at 10 uM measured after 90 mins by microbeta scintillation counting method relative to control; conditions: fibroblasts stably expressing recombinant human D2 receptor, probe [3H]N-methylspiperone
[16] = target: D(4) dopamine receptor (Homo sapiens) (UniProt P21917); experiment: Displacement of [3H]N-methylspiperone from recombinant human D4 receptor stably expressed in HEK cell membranes at 10 uM measured after 90 mins by microbeta scintillation counting method relative to control
Chain of D(4) dopamine receptor (Homo sapiens) (P21917 whole entry): as the sequence (P21917 whole entry) above

[17] = target: 5-hydroxytryptamine receptor 1B (Homo sapiens, UniProt P28222); experiment: Displacement of [3H]-5-CT from recombinant human 5HT1B receptor stably expressed in HEK cell membranes at 10 uM measured after 90 mins by microbeta scintillation counting method relative to control; method in brief: as §1
[18] = target: 5-hydroxytryptamine receptor 2C (Homo sapiens) (UniProt P28335); experiment: Displacement of [3H]-mesulergine from recombinant human 5HT2C receptor transiently expressed in HEKT cell membranes at 10 uM measured after 90 mins by microbeta scintillation counting method relative to control; method in brief: as §1
[19] = target: T2, 5-hydroxytryptamine receptor 7; experiment: Displacement of [3H]-LSD from recombinant human 5HT7A receptor stably expressed in HEK cell membranes at 10 uM measured after 90 mins by microbeta scintillation counting method relative to control; method in brief: as §1
[20] = target: Muscarinic acetylcholine receptor M2 (Homo sapiens, UniProt P08172); experiment: Displacement of [3H]-QNB/[3H]-NMS from human muscarinic M2 receptor expressed in stable CHO cells after 90 mins by microbeta scintillation counting method; format: cell-based
Chain of Muscarinic acetylcholine receptor M2 (P08172 whole entry): as the sequence (P08172 whole entry) above

[21] = target: Muscarinic acetylcholine receptor M4 (Homo sapiens, UniProt P08173); experiment: Displacement of [3H]-QNB/[3H]-NMS from human muscarinic M4 receptor expressed in stable CHO cells after 90 mins by microbeta scintillation counting method; format: cell-based
[22] = target: T3, Alpha-2A adrenergic receptor; experiment: Displacement of [3H]-rauwolscine from recombinant human alpha2A adrenergic receptor stably expressed in MDCK cells at 10 uM measured after 90 mins by microbeta scintillation counting method relative to control; format: cell-based; conditions: probe [3H]-rauwolscine
[23] = target: Sodium-dependent noradrenaline transporter (Homo sapiens, UniProt P23975); experiment: Displacement of [3H]-nisoxetine from recombinant human NET stably expressed in HEK cells measured after 90 mins by microbeta scintillation counting method; format: cell-based
[24] = target: T4, Sodium-dependent serotonin transporter; experiment: Displacement of [3H]-citalopram from recombinant human SERT stably expressed in HEK cells measured after 90 mins by microbeta scintillation counting method; format: cell-based

- EC50 (D(3) dopamine receptor; read-out: EC50): 167 nM
- EC50 (D2 dopamine receptor [1]; read-out: EC50): 254 nM
- IC50 (D2 dopamine receptor [2]): 328 nM
- EC50 (D(4) dopamine receptor): 359 nM
- inhibition [3]: > 50%
- inhibition [4]: < 50%
- Ki [5]: 128 nM
- Ki (Histamine H2 receptor): 871 nM
- inhibition [6]: < 50%
- inhibition [7]: < 50%
- inhibition [8]: < 50%
- inhibition [9]: < 50%
- Ki [10]: 221 nM
- inhibition [11]: < 50%
- inhibition [12]: < 50%
- inhibition [13]: < 50%
- Ki (D2 dopamine receptor [14]): 577 nM
- Ki (D(1B) dopamine receptor): 3020 nM
Structure (SMILES): COc1ccccc1N1CCN(CCCSc2nnc(-c3ccccc3)n2C)CC1

- EC50 (D(3) dopamine receptor): Not Active
- EC50 (D2 dopamine receptor [1]): Not Active
- IC50 (D2 dopamine receptor [2]): 1620 nM
- inhibition at […], 10 µM (D2 dopamine receptor [15]): < 50%
- inhibition [16]: < 50%
- inhibition [17]: < 50%
- inhibition [3]: < 50%
- inhibition [18]: < 50%
- inhibition [4]: < 50%
- inhibition [19]: < 50%
- Ki (Histamine H2 receptor): 596 nM
- inhibition [6]: 54%
- Ki [20]: 52 nM
- Ki [21]: 590 nM
- inhibition at […], 10 µM [22]: < 50%
- inhibition [11]: < 50%
- Ki [23]: 931 nM
- Ki [24]: 295 nM
Structure (SMILES): COc1ccccc1N1CCC2(CCN(CCCSc3nnc(-c4ccccc4)n3C)CC2)CC1
